Measured values of several laboratories.
Target: Serine/threonine-protein kinase Nek1 (NEK1, Homo sapiens, UniProt Q96PY6)
Residues used in one study (Q96PY6 1-1258): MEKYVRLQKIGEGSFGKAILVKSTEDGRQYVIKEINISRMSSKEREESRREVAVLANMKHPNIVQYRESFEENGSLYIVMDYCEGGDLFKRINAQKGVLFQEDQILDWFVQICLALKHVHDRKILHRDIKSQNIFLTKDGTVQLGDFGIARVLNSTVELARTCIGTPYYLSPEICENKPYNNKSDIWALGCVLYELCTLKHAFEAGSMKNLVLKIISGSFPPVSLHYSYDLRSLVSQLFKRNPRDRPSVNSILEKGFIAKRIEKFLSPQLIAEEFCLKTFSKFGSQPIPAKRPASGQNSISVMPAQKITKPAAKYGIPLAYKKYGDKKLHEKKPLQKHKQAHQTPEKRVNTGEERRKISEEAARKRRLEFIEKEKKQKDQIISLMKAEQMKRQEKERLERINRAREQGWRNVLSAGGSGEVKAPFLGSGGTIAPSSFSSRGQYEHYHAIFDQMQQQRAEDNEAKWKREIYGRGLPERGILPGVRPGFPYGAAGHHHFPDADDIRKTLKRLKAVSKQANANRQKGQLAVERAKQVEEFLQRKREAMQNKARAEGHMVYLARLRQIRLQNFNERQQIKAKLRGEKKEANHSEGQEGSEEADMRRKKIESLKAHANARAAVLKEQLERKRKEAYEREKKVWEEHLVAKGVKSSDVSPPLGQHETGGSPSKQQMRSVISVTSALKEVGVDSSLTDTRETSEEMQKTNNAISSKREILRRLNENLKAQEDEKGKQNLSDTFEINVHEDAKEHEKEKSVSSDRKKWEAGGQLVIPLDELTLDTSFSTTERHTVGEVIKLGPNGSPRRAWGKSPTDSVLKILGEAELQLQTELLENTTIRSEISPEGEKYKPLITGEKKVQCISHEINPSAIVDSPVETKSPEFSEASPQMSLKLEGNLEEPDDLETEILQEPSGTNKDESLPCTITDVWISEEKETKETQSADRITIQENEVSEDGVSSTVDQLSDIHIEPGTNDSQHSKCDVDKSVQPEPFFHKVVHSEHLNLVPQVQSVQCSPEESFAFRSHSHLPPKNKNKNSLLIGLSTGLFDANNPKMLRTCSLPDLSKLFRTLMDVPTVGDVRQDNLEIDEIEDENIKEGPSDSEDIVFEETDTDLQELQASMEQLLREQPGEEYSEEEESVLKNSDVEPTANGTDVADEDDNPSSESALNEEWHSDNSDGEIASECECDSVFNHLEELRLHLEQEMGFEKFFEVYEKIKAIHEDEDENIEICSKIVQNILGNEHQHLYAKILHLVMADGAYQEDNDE

`COc1ccc2[nH]c3c4[nH]c5ccc(OC)cc5c4c4c(c3c2c1)C(=O)NC4=O` gave a remaining binding of 100% (binding; 1 µM).
The inhibition of `Cc1cc(O)c(-c2ccc([C@@H](C)CN(C)C)cc2)c2c1[nH]c(=O)c1sccc12` is reported as -3.68% (enzyme activity; inhibitor; 0.1 µM).
The remaining signal of `C[C@H]1CC[C@H](n2c3cnccc3c3cnc(Nc4ccc5c(n4)CCN(C(=O)CO)C5)nc32)CC1` is reported as 85% (cell-free assay; 1 µM).
For `CC#CC(=O)N1CCC[C@H]1c1nc(-c2ccc(C(=O)Nc3ccccn3)cc2)c2c(N)nccn12`, the inhibition was 8% (enzyme activity; inhibitor; 1 µM).
With `C1=C/COCc2cc(ccc2OCCN2CCCC2)Nc2nccc(n2)-c2cccc(c2)COC/1` the remaining binding was 98% (binding; 0.1 µM).
With `COc1ccc2oc(-c3ccc4nc(N)oc4c3)c/c(=N\c3ccccc3NC(=O)CCN)c2c1` the remaining binding was 108% (binding; 1 µM).
The remaining binding of `CCCCC(=O)Nc1ccc(-c2ccc3ncn(CCC)c(=O)c3c2)cn1` is reported as 95% (binding; competition with immobilised ligand; 0.5 µM).
`CO[C@@H]1[C@H](N(C)C(=O)c2ccccc2)C[C@H]2O[C@]1(C)n1c3ccccc3c3c4c(c5c6ccccc6n2c5c31)C(=O)NC4` gave an inhibition of 0% (enzyme activity; inhibitor; 1 µM).
`C#Cc1cc(-c2cc(Nc3nc(N[C@@H](C)c4ccc(F)cn4)ncc3Cl)n[nH]2)ccc1C=O` gave an inhibition of 70.2% (enzyme activity; inhibitor; 0.2 µM).
